The values below come from ChEMBL document CHEMBL5252534, “Discovery of a Noncovalent, Mutant-Selective Epidermal Growth Factor Receptor Inhibitor” (J Med Chem, 2016).

Data set [1] has as its target T1, Epidermal growth factor receptor (Homo sapiens, UniProt P00533, 746-750DEL/T790M). It is filed as cell-based, PC-9/ER1.
A short description of data set [2]: Clearance in human liver microsomes. It is filed as ADME, Microsome. The gist of the method: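 Incubation with human liver microsomes; intrinsic clearance scaled to predicted hepatic clearance as Clhep = (Q × Clint)/(Q + Clint), where Q is liver blood flow.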
Data set [3] concerns the target T2, Epidermal growth factor receptor (Homo sapiens, UniProt P00533). Put plainly: Inhibition of EGFR autophosphorylation in human NCI-H292 cells harboring harboring wild type EGFR preincubated for 60 mins followed by EGF stimulation and measured after 8 mins by SULFO-TAG based electrochemiluminescent assay. Type of data set: cell-based.
Target sequence in this assay (P00533 25-1210 limits assumed, stated change not applied): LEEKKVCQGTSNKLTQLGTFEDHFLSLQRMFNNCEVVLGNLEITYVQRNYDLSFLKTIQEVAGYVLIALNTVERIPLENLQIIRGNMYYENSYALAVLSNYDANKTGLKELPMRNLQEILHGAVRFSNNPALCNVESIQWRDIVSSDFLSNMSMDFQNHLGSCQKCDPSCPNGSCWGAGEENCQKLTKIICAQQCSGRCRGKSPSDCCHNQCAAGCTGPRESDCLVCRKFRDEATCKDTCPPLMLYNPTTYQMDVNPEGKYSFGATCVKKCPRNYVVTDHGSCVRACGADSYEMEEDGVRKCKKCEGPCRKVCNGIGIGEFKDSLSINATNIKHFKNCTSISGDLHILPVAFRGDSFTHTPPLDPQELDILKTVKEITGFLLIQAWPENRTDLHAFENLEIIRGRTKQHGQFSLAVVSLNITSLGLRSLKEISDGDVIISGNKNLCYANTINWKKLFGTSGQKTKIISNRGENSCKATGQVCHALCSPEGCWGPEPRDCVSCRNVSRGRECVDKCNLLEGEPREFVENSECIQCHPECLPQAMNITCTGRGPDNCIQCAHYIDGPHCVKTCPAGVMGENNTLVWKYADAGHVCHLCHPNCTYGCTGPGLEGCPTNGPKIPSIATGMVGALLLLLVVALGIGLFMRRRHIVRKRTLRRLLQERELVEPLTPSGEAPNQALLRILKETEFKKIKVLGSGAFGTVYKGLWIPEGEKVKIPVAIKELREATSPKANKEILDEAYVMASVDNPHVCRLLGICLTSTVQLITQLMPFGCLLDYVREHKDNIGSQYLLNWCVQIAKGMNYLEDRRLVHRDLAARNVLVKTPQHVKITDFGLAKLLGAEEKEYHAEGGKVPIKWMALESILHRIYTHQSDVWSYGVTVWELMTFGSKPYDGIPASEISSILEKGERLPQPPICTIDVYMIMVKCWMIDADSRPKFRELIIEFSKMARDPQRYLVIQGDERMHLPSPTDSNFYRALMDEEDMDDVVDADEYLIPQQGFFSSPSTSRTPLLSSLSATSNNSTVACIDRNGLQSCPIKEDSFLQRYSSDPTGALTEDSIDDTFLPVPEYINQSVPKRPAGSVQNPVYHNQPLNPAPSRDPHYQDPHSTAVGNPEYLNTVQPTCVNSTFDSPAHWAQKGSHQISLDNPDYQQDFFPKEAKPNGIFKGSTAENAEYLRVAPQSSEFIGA
The nature of data set [4]: Aqueous kinetic solubility of compound in PBS buffer at pH 7.4 at 100 uM incubated for 24 hrs by LC/CLND analysis. It is filed as physicochemical. As to conditions: read-out: Kinetic_solubility. The essentials:
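Kinetic aqueous solubility measured at pH 7.4.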

A short description of data set [5]: Apparent permeability across apical to basolateral side in dog MDCK cells. It is filed as ADME, cell-based, Canis lupus familiaris.
Data set [6] can be described thus: Clearance in human hepatocyte. Type of data set: ADME, cell-based. Conditions: hepatocytes. The essentials: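 Cryopreserved human hepatocytes used; intrinsic clearance converted to predicted hepatic clearance as (Q × Clint)/(Q + Clint) using liver blood flow Q.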
Data set [7] deals with T3, Epidermal growth factor receptor (Homo sapiens, UniProt P00533, L858R/T790M). Type of data set: cell-based, NCI-H1975.
Data set [8] concerns the target T4, Epidermal growth factor receptor (Homo sapiens, UniProt P00533, 746-750DEL). Type of data set: cell-based, PC-9.
Data set [9] concerns the target T2, Epidermal growth factor receptor. Put plainly: Inhibition of wild type human EGFR assessed as apparent inhibition constant using Fl-EEPLYWSFPAKKK-CONH2 as substrate preincubated for 30 mins followed by addition of substrate and measured after 30 mins by Morrison plot analysis. Conditions: read-out: Ki(app).
In data set [10] the target is T3, Epidermal growth factor receptor. Description: Inhibition of human EGFR T790M/L858R double mutant assessed as apparent inhibition constant using Fl-EEPLYWSFPAKKK-CONH2 as peptide substrate preincubated for 30 mins followed by addition of substrate and measured after 30 mins by Morrison plot analysis. Conditions: read-out: Ki(app).
The target of data set [11] is T4, Epidermal growth factor receptor. Description: Inhibition of human EGFR del (746 to 750) mutant assessed as apparent inhibition constant using Fl-EEPLYWSFPAKKK-CONH2 as substrate preincubated for 30 mins followed by addition of substrate and measured after 30 mins by Morrison plot analysis. Conditions: read-out: Ki(app). The essentials: (§1)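 Biochemical kinase Ki determination; reported values are geometric means of at least two independent experiments.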

In data set [12] the target is Epidermal growth factor receptor (Homo sapiens, UniProt P00533, L858R). Description: Inhibition of human EGFR L858R mutant assessed as apparent inhibition constant using Fl-EEPLYWSFPAKKK-CONH2 peptide as substrate preincubated for 30 mins followed by addition of substrate and measured after 30 mins by Morrison plot analysis. As to conditions: read-out: Ki(app). The gist of the method:
as §1

For data set [13], the target named is T1, Epidermal growth factor receptor. Description: Inhibition of human EGFR T790M/del (746 to 750 residues) mutant assessed as apparent inhibition constant using Fl-EEPLYWSFPAKKK-CONH2 peptide as substrate preincubated for 30 mins followed by addition of substrate and measured after 30 mins by Morrison plot analysis. Conditions: read-out: Ki(app). The essentials: as §1

SMILES strings stand for the structures. In brackets after ≈: the same amount, converted by molar mass.

Sequence of Epidermal growth factor receptor (Homo sapiens, UniProt P00533, L858R) (P00533 25-1210 L858R limits assumed): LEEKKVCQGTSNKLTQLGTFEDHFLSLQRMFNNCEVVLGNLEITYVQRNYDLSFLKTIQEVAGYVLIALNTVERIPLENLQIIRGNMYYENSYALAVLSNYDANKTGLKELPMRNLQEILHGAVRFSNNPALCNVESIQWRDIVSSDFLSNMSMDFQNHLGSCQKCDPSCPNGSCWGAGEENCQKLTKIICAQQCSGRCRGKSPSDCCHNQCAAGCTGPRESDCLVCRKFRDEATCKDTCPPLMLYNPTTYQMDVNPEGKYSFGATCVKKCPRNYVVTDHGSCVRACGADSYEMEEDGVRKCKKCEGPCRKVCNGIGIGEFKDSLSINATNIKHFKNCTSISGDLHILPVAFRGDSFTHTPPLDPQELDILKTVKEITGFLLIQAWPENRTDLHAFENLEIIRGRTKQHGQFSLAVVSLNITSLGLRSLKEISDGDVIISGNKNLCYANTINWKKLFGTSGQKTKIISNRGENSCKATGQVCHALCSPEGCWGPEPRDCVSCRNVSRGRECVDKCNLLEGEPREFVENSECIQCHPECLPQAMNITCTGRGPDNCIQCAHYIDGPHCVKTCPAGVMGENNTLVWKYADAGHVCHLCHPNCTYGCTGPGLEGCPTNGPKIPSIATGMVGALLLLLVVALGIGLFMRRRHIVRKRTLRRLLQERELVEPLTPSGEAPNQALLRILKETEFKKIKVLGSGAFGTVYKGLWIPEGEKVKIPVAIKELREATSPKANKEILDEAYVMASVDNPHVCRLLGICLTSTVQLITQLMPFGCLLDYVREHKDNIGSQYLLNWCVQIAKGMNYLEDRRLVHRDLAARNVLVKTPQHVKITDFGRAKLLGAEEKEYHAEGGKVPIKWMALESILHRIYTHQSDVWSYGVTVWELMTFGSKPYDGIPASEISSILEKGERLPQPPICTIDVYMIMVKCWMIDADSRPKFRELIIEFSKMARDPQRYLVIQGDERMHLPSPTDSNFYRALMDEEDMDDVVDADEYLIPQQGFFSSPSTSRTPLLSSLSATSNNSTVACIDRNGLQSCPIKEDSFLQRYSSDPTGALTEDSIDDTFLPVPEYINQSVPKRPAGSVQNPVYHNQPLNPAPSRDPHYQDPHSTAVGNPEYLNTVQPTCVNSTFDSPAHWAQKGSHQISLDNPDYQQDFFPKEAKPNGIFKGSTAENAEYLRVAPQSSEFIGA
T3 sequence (P00533 25-1210 T790M/L858R limits assumed): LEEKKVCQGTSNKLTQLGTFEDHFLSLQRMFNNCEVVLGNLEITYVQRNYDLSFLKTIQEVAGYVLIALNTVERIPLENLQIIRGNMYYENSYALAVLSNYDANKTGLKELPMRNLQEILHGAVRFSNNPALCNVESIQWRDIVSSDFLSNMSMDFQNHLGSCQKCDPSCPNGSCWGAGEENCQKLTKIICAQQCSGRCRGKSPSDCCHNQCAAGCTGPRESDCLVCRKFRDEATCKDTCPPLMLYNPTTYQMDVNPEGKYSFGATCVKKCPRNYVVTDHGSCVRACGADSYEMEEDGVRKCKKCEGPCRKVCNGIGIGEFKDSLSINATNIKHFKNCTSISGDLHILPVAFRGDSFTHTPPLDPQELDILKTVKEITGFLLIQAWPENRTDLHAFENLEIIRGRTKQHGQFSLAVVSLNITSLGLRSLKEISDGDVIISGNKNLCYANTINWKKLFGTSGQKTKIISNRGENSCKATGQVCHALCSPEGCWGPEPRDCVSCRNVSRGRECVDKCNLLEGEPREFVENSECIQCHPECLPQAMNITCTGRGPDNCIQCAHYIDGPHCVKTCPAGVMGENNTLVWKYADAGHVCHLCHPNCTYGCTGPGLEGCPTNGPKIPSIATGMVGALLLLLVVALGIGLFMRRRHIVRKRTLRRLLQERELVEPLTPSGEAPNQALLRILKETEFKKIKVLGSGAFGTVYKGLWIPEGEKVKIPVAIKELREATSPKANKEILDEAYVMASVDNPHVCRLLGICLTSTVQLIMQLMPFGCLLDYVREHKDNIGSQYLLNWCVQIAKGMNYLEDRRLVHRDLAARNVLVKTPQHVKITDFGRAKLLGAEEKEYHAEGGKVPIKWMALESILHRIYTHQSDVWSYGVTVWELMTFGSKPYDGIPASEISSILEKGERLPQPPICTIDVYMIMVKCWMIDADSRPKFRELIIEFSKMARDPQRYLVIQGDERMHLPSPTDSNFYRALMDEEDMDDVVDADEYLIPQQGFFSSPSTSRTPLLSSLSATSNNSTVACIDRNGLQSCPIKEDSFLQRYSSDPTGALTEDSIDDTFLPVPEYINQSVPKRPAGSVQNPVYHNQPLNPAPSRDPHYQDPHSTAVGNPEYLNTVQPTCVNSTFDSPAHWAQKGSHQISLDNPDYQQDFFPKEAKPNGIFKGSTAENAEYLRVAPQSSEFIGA
T1 sequence (P00533 whole entry, looked up, stated change not applied): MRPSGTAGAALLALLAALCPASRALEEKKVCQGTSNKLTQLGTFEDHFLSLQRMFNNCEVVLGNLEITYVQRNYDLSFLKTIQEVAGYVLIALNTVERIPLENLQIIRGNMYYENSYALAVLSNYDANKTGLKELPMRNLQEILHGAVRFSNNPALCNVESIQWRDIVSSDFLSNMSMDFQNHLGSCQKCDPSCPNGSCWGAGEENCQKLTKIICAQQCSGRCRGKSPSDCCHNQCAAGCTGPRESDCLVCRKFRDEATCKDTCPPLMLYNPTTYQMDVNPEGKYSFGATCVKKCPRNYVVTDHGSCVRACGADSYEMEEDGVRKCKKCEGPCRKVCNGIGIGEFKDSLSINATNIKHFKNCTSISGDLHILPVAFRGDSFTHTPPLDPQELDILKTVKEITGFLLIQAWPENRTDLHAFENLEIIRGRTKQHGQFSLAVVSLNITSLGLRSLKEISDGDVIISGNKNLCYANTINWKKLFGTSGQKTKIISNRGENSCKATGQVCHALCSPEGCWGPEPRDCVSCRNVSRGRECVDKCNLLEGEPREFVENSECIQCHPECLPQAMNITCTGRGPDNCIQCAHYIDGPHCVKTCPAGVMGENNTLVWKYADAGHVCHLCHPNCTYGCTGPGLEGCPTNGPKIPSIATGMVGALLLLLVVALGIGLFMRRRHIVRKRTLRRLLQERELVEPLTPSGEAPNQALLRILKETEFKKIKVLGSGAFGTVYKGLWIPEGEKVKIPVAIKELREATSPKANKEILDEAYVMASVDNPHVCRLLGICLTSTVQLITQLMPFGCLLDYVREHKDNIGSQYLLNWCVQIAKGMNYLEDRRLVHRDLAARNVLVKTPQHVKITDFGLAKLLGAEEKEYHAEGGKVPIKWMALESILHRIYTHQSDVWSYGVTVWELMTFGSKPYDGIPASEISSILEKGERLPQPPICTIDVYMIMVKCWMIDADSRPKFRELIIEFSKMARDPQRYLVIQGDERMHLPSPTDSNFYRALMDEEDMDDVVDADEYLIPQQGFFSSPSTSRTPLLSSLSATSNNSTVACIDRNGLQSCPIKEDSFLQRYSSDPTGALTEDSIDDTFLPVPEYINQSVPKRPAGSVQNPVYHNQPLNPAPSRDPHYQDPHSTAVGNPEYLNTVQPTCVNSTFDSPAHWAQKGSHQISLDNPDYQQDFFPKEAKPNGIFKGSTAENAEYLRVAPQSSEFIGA

Take `CC[C@@H](C)n1nc(N2CC(C(C)(C)O)C2)c2cnc(Nc3ccnc(-c4cnn(S(=O)(=O)C5CC5)c4)n3)cc21`: the IC50 amounted to 15 nM in data set [1], 580 nM in [3], 40 nM in [7] and 57 nM in [8]. For the same compound, the CLhep predicted in data set [2] was 9.9 mL/min/kg; in [6], 7.8 mL/min/kg. The solubility kinetic at 24 h, 100 µM in data set [4] is 2 µM (≈ 1.1 µg/mL). In addition, in data set [5], the Papp A→B was determined as 19 ×10⁻⁶ cm/s.
On to `CC(C)n1nc(N2CCC(O)CC2)c2cnc(Nc3ccnc(-c4cnn(S(=O)(=O)C5CC5)c4)n3)cc21`, for which the values for the CLhep predicted in [2] and in data set [6] were 7 mL/min/kg and 7.7 mL/min/kg, respectively. For the same compound, the solubility kinetic at 24 h, 100 µM in [4] worked out at 1 µM (≈ 0.524 µg/mL). Also, the Papp A→B in data set [5] was determined as 12 ×10⁻⁶ cm/s.
As to `CC(C)n1nc(N)c2cnc(Nc3ccnc(-c4cnn(S(=O)(=O)C5CC5)c4)n3)cc21`, the IC50 in [1] is 14 nM; in data set [3], 3900 nM; in [7], 64 nM; in data set [8] it was 80 nM. Besides, the CLhep predicted is 13 mL/min/kg in data set [2] and 8.4 mL/min/kg in data set [6]. Besides, the Ki turned out to be 8.2 nM in data set [9] and 0.79 nM in data set [10]. Also, the solubility kinetic at 24 h, 100 µM in data set [4] came out at 2 µM (≈ 0.879 µg/mL). In data set [5], the Papp A→B amounted to 16 ×10⁻⁶ cm/s.
Regarding `Cc1nc2cnc(Nc3ccnc(-c4cnn(S(C)(=O)=O)c4)n3)cc2n1C(C)C`, the Ki in data set [9] was 324 nM; in [11] it was 38 nM; in data set [12] it was 126 nM; in data set [13], 3.5 nM.
As for `CC(C)n1cc(C(=O)NC2CCOCC2)c2cnc(Nc3ccnc(-c4cnn(S(=O)(=O)C5CC5)c4)n3)cc21`, the Ki in data set [9] is 3.4 nM; in data set [11], 1.4 nM; in data set [10] it was 1.2 nM; in [12], 3.8 nM; in data set [13] it was 1.6 nM. Besides, the solubility kinetic at 24 h, 100 µM in data set [4] amounted to 11 µM (≈ 6.06 µg/mL). Besides, the Papp A→B in data set [5] stood at 4.6 ×10⁻⁶ cm/s.
For `CC(C)n1nc(N2CC(C(C)(C)O)C2)c2cnc(Nc3ccnc(-c4cnn(S(=O)(=O)C5CC5)c4)n3)cc21`, the IC50 in data set [1] amounted to 10 nM; in data set [3], 210 nM; in data set [7] it was 32 nM; in [8], 130 nM. For the same compound, the CLhep predicted in [2] is 8.9 mL/min/kg; in [6], 7.1 mL/min/kg. Also, the Ki in data set [9] is 7 nM; in [10] it was below 0.6 nM. Moreover, the solubility kinetic at 24 h, 100 µM in data set [4] was below 1 µM. For the same compound, the Papp A→B in data set [5] turned out to be 20 ×10⁻⁶ cm/s.
Take `CC(C)n1nc(N2CC(CO)C2)c2cnc(Nc3ccnc(-c4cnn(S(=O)(=O)C5CC5)c4)n3)cc21`: the IC50 is 8.1 nM in data set [1], 96 nM in data set [3], 19 nM in [7] and 28 nM in [8]. The figures for the CLhep predicted in [2] and in [6] were 10 mL/min/kg and 13 mL/min/kg, respectively. The Ki in data set [9] was 2 nM; in data set [10] it was below 0.6 nM. Further, in data set [4], the solubility kinetic at 24 h, 100 µM was determined as 3 µM (≈ 1.53 µg/mL). The Papp A→B in [5] worked out at 8.1 ×10⁻⁶ cm/s.
In the case of `CC(C)n1cc(C(N)=O)c2cnc(Nc3ccnc(-c4cnn(S(=O)(=O)C5CC5)c4)n3)cc21`, the Ki in data set [9] is 7.8 nM; in [11], 1.2 nM; in [10] it was 1.1 nM; in [12], 4.1 nM; in [13], 0.35 nM. In addition, in [4], the solubility kinetic at 24 h, 100 µM is below 1 µM. Further, the Papp A→B in [5] was found to be 4.5 ×10⁻⁶ cm/s.
`Cc1nc2cnc(Nc3ccnc(-c4cnn(CC5CC5)c4)n3)cc2n1C(C)C`: the results for the Ki in [9] and in data set [10] were 1200 nM and 34 nM, respectively.
On to `COC1CCN(c2nccc(Nc3cc4c(cn3)c(C(N)=O)cn4C(C)C)n2)CC1`, for which the Ki in data set [9] was 167 nM; in data set [11] it was 323 nM; in [10] it was 5.3 nM; in [12], 363 nM; in data set [13], 27 nM. For the same compound, the solubility kinetic at 24 h, 100 µM in data set [4] came to 3 µM (≈ 1.23 µg/mL). The Papp A→B in data set [5] was found to be 26 ×10⁻⁶ cm/s.
Turning to `CO[C@H]1CCN(c2nccc(Nc3cc4c(cn3)nc(C)n4C(C)C)n2)C[C@H]1F`, the Ki in data set [9] came to 896 nM; in data set [11], 1800 nM; in [10], 3.6 nM; in data set [12] it was 608 nM; in data set [13], 41 nM.
On to `CC(C)c1nn(C(C)C)c2cc(Nc3ccnc(-c4cnn(S(=O)(=O)C5CC5)c4)n3)ncc12`, for which the 50% inhibitory concentration (IC50) in data set [1] is 910 nM; in data set [3], above 10000 nM; in data set [7], 2400 nM; in data set [8], 3000 nM. Also, the CLhep predicted in data set [2] is 8.5 mL/min/kg; in [6], 15 mL/min/kg. The Ki in [9] was below 531 nM. Besides, the solubility kinetic at 24 h, 100 µM in data set [4] is below 1 µM. In data set [5], the Papp A→B came out at 3.9 ×10⁻⁶ cm/s.
For the compound `COC1CCN(c2nccc(Nc3cc4c(cn3)c(C(N)=O)nn4C(C)C)n2)CC1`, the Ki in data set [9] was above 100 nM.
`CC(C)n1nc(N2CCOCC2)c2cnc(Nc3ccnc(-c4cnn(S(=O)(=O)C5CC5)c4)n3)cc21`: the concentration for half-maximal inhibition (IC50) is 19 nM in data set [1], 850 nM in [3], 74 nM in data set [7] and 76 nM in [8]. The results for the CLhep predicted in data set [2] and in [6] were 9.3 mL/min/kg and 6.7 mL/min/kg, respectively. Also, the Ki in data set [9] came out at 10 nM; in [10] it was 2.1 nM. Also, the solubility kinetic at 24 h, 100 µM in [4] is 1 µM (≈ 0.51 µg/mL). Further, the Papp A→B in [5] stood at 12 ×10⁻⁶ cm/s.
Regarding `CC(C)n1cc(C(=O)NC2COC2)c2cnc(Nc3ccnc(-c4cnn(S(=O)(=O)C5CC5)c4)n3)cc21`, the Ki in data set [9] worked out at 4.6 nM; in data set [11] it was 2 nM; in data set [10], 1.1 nM; in data set [12] it was 6.4 nM; in data set [13], 2 nM. Moreover, the solubility kinetic at 24 h, 100 µM in [4] came out at 7 µM (≈ 3.66 µg/mL). Also, in data set [5], the Papp A→B was determined as 2.3 ×10⁻⁶ cm/s.
Consider `Cc1nc2cnc(Nc3ccnc(N4CC[C@H](O)[C@H](F)C4)n3)cc2n1C(C)C` (racemic), for which the figures for the CLhep predicted in [2] and in data set [6] were 5.2 mL/min/kg and 9 mL/min/kg, respectively. For the same compound, the Ki in [11] worked out at 1300 nM; in [12], 1100 nM; in [13] it was 43 nM. In addition, the Papp A→B in [5] was determined as 19 ×10⁻⁶ cm/s.
For `Cc1nc2cnc(Nc3ccnc(-c4cnn(S(=O)(=O)C5CC5)c4)n3)cc2n1C(C)C`, the CLhep predicted was 7.7 mL/min/kg in [2] and 4 mL/min/kg in [6]. Besides, the Ki in data set [9] came to 55 nM; in data set [11], 12 nM; in data set [12], 43 nM; in data set [13] it was 1.8 nM. For the same compound, the apparent permeability from apical to basolateral (Papp A→B) in data set [5] is 21 ×10⁻⁶ cm/s.
